From PubChem BioAssay
CHOP inhibitor – inhibitors of CHOP promoter induction, primary screen, cell-based, unfolded protein response, luciferase reporter | CHO-K1 CHOP-promoter luciferase, tunicamycin-induced, 15-18 h | inhibition, % at 10 µM | actives 3.8% (n = 220,000) | AID 2732, 2010;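 active means compounds that reduced the stress-induced luciferase reporter signal by more than about 70% of percent inhibition, limit read from the data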;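 further: 0% = tunicamycin plus vehicle and 100% = wells without tunicamycin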
T cruzi inh – inhibitors of intracellular T. cruzi growth, primary screen, luminescence, NIH3T3 host cells; actives 1.4% (n = 300,000); inhibition, % (no concentration beside the values); T. cruzi beta-gal in NIH3T3, 90 h; AID 1885, 2009;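 active means mean inhibition across valid replicates above about 55%, limit read from the data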;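 further: signal also drops with host cell toxicity which is not excluded here; 0% = plate median of DMSO wells and 100% = zero luminescence signal; higher percent means less beta-gal luminescence so fewer parasites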
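Read-out: Parasite load inhibition, % | Test system: Mouse NIH/3T3 fibroblasts infected with β-gal-expressing T. cruzi Tulahuen C4 | Amount: 5,000 cells/well | Medium: DMEM, 2% fetal bovine serum | Signal: GalScreen β-gal luminescence, detergent lysis, 60 min | Timing: 3 h attach, ≥90 h co-culture | Also added: Tulahuen C4 trypomastigotes, 5000/well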
CHOP UPR activ – activators of apoptotic CHOP UPR arm, primary screen, cell-based, CHO-CHOP luciferase reporter, luminescence, uHTS; UPR activation; percent of tunicamycin response over DMSO baseline; activation, % at 10 µM; actives 0.34% (n = 330,000); AID 449763, 2010;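 active means at 10 µM dose, activation of 40% or more, normalized to positive control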;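 further: 100% = tunicamycin at 10 µg/mL and 0% = DMSO alone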
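System: CHO CHOP reporter cells. Amount: 500 cells per well. Buffer or medium: F12 medium, 10% FBS. Compound dosing: one dose, 10 µM in 0.5% DMSO. Incubation: 6 h compound exposure at 37 °C after overnight seeding. Technique: Steady-Glo luciferase luminescence. Benchmarks: tunicamycin and DMSO controls.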
Dynein transport – inhibitors of GR-EGFP nuclear translocation, primary screen, dynein cargo transport inhibitor project, imaging, high-content, 3617.4 mouse cells. z-score, hits read low. AID 1381, 2008. actives 0.47% (n = 220,000). test concentration mostly 20 µM; stimulated with dexamethasone, 1 µM; hits give low values;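 active means plate z-score of nuclear minus cytoplasmic receptor signal below a set negative limit, without overly bright fluorescence or cell loss, cut at about -3.5 in these data, passing the limit was not always enough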;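 further: z-score of nuclear minus cytoplasmic ring GR-EGFP intensity difference per well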
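Buffer or medium: tet-free medium with charcoal-stripped serum / Also added: dexamethasone agonist, 1.0 µM final, for 30 min / Timing: induction 48 h, compound 1 h, agonist 30 min / Measured by: high-content fluorescence imaging after fixation / Read-out: nuclear-to-cytoplasmic GR-EGFP distribution per well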
XBP1 UPR activ – activators of adaptive XBP1 UPR arm, primary screen, cell-based, CHO-XBP1 luciferase reporter, luminescence, uHTS; IRE1-XBP1 UPR activation; percent of tunicamycin response, DMSO as zero; activation, % at 20 µM; actives 0.33% (n = 330,000);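 active means versus positive control, 20 µM dose yields 30% or more activation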;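 further: 100% = tunicamycin at 10 µg/mL and 0% = DMSO only wells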
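assay system = CHO-XBP1 luciferase reporter cells | amount = 1000 cells/well | buffer or medium = F12 plus 10% FBS | compound dosing = single point, 20 µM final compound, 1% DMSO | incubation = 16-18 h cell attachment at 37 °C, then 6 h compound exposure | detection = Steady-Glo luminescence read | controls = tunicamycin 10 µg/mL and vehicle-only wells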
L major viab – Leishmania major promastigote growth inhibition, primary screen | Leishmania major promastigotes, resazurin fluorescence viability | inhibition, % at 10 µM | actives 9% (n = 200,000) | AID 1063, 2008; in the data active means inhibition above about 50%;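 further: promastigotes grown with compound for 44 hours at 28 °C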
Numbers without * were called inactive; / = not tested or not shown. The sample as a whole holds a higher share of hits than the screen did.

SMILES	CHOP inhibitor	T cruzi inh	CHOP UPR activ	Dynein transport	XBP1 UPR activ	L major viab
COc1cc(CN2CCN(c3cccc(C)c3C)CC2)cc(Br)c1O	91*	-10	0	1.1	-2	95*
COc1c(OC(C)=O)ccc(/C=C/c2ccc3cccc(OCc4ccccc4)c3n2)c1[N+](=O)[O-]	41	10	3	-0.28	2	62*
Cc1ccc(CN2CCN(Cc3nc4c(s3)CCCC4)CC2CCO)cc1 (configuration not stated)	7	56*	0	0.35	0	30
C=CCc1ccc(OCC(O)CN2CCN(c3ccccc3)CC2)c(OC)c1 (configuration not stated)	/	28	6	/	1	/
O=C(COc1ccccc1)NNc1nc2c(F)cc(F)cc2s1	7	1	2	2.7	-3	-3
COC(=O)CCCC(=O)N1CCC(CCC(=O)NCc2ccc(F)cc2)CC1	/	-9	-9	/	0	/
COc1ccc(NC(=O)CCN2CCN(S(=O)(=O)c3cc(Cl)ccc3OC)CC2)cc1	34	14	-2	-0.24	-1	82*
CCOc1ccc(CN2CCC(Cc3ccccc3)CC2)cc1	/	25	1	/	-5	/
Cc1cc(Nc2cccc(F)c2)nc(-c2ccccc2O)n1	51	56*	6	-1	5	15
COc1nc(N/N=C/c2ccc(-c3ccccc3[N+](=O)[O-])o2)nc(N2CCOCC2)n1	30	-12	9	-0.51	2	86*
COc1c(C(O)CC(C)C)ccc2c1C(=O)OCc1cc(C)cc(O)c1O2 (configuration not stated)	24	2	0	-0.66	-3	12
CCCCOc1ccc(C(=O)N/C(=C\c2ccc(OC)cc2)C(=O)OCc2ccco2)cc1	6	6	-2	-1.2	-3	96*
COCCCNC(=S)N1CCN(C(c2ccccc2)c2ccccc2)CC1	/	-16	3	/	-2	/
CC/C(=N\Nc1ccc([N+](=O)[O-])cc1)c1ccccc1	75*	36	1	-0.2	2	-9
COCCN(C(=O)C1CCCO1)c1c(N)n(CC(C)C)c(=O)[nH]c1=O (configuration not stated)	/	/	1	/	0	/
CC(=O)NC12CC3CC(C1)CC(C(=O)NCc1ccc(C)cc1)(C3)C2	/	1	3	/	-5	/
Cc1ccc2cc(C(c3nnnn3Cc3ccccc3)N3CCc4ccccc43)c(=O)[nH]c2c1 (configuration not stated)	-14	11	-2	0.43	-3	42
CCc1n(CC(O)COC2CCCCC2)c2ccccc2[n+]1C (configuration not stated)	-11	7	2	0.47	-4	-2
COc1ccc(NC(=O)CS(=O)(=O)Cc2nc(-c3ccc(C)cc3)oc2C)cc1	/	0	0	/	-2	/
Cc1cccc(N2C(=O)C(CC(=O)Nc3cccc(F)c3)N(CCc3ccncc3)C2=O)c1 (configuration not stated)	13	-1	-1	-0.91	-5	7
Nc1cc(S(=O)(=O)N2CCCCC2)ccc1Oc1ccc(Cl)cc1	49	24	2	-0.91	0	-7
O=C1OC(c2ccccc2)=N/C1=C\C=C\c1ccco1	60	-1	2	-1.2	-2	-8
CCCNC(=O)N1CCN(S(=O)(=O)c2ccc3c(c2)OCCO3)CC1	/	/	2	/	-1	/
Cc1nn2c(-c3cccc(NC(=O)c4ccco4)c3)nnc2c2ccccc12	17	11	4	0.87	7	101*
CCN1C(=O)C(O)(CC(=O)/C=C/C=C/c2ccccc2)c2ccccc21 (configuration not stated)	-15	2	1	-2.6	-1	75*
SMILES	CHOP inhibitor	T cruzi inh	CHOP UPR activ	Dynein transport	XBP1 UPR activ	L major viab
COc1cc(CNCc2cccs2)ccc1OCc1cccs1	5	17	0	0.24	1	100*
Cc1nc2ccc(NC(=O)c3cccs3)cc2c(=O)n1Cc1ccc(Cl)cc1	-3	44	3	1.2	0	16
CC(=O)Nc1ccc(NC(=O)COC(=O)C2(c3ccc(Cl)cc3)CCCC2)cc1	32	41	-1	-0.78	-4	74*
CCC(=O)Nc1cccc(C(=O)/C=C/c2ccccc2)c1	-81	-10	11	-1	5	100*
Cc1ccc2c(c1)C(=O)C(=O)N2CCCOc1ccccc1C	62	6	4	-0.59	25	19
CCOc1ccc(N(C(=O)c2ccccc2Cl)C2=NC(C)(C)CS2)cc1	-14	9	1	-0.033	-1	62*
Cc1ccc(S(=O)(=O)N2CC(=O)N3CCN(CCN)C3C2)cc1 (configuration not stated)	/	/	-1	/	-1	/
Cn1c(SCC(=O)N/N=C/c2cc([N+](=O)[O-])ccc2O)nnc1-c1ccccc1	60	30	-3	0.28	-4	/
Cc1ccc(N=C2NC(=O)/C(=C\c3ccsc3)S2)c(C)c1	72*	18	4	-0.69	1	8
Cc1c(C(=O)NCC2COc3ccccc3O2)oc2ccc(S(=O)(=O)N(C)C3CCCCC3)cc12 (configuration not stated)	1	75*	-1	2.3	2	53*
O=C(C[n+]1cccc2ccccc21)c1ccc(Br)cc1	/	8	-1	/	-3	/
O=C(Nc1c(C(=O)c2ccccc2)oc2ccccc12)c1cc(-c2ccccc2O)n[nH]1	90*	15	-1	-0.16	23	22
O=C1c2ccccc2C(O)(c2ncc[nH]2)N1CCc1ccccc1 (configuration not stated)	12	-13	1	0.19	-2	95*
CC(=O)C(Cc1ccccc1)NC(=O)CN(C)Cc1ccccc1Cl (configuration not stated)	/	-6	-2	/	6	/
O=C(COc1ccc(Cl)cc1)NNC(=O)c1ccccc1C(=O)O	/	-12	-1	/	-2	/
CC(C)(C)c1ccc(C(=O)NCCC(=O)Nc2cc(Cl)ccc2N2CCOCC2)cc1	/	/	-2	/	-6	/
COc1cc(NS(=O)(=O)c2ccc(OC)c(C)c2C)c(OC)cc1Cl	/	-20	-1	0.4	1	100*
CC(NC(=S)Nc1ccc(S(=O)(=O)N2CCOCC2)cc1)C1CC2CCC1C2 (configuration not stated)	58	3	1	1	2	63*
